The text below walks through data of ChEMBL document CHEMBL1629439, “High-throughput identification of antibacterials against methicillin-resistant Staphylococcus aureus (MRSA) and the transglycosylase” (Bioorg Med Chem, 2010).

Experiment [1] deals with Staphylococcus aureus. As to the kind of experiment: Antimicrobial activity against oxacillin- and methicillin-resistant Staphylococcus aureus isolate Sa-OXA-R2 after 18 to 24 hrs by alamar blue assay. The class given is functional. The method in brief: (§1)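 Broth microdilution per NCCLS standard, Mueller-Hinton broth, 8-point twofold dilutions; exponentially growing cells at 5 10^5 cells/ml with compound, 18–24 h at 37 C; 20% Alamar blue added, fluorescence read; MIC90 taken as lowest concentration preventing at least 90% growth.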

The next experiment relates to Bacillus subtilis. As to the kind of experiment: Antimicrobial activity against Bacillus subtilis ATCC 23857 after 18 to 24 hrs by alamar blue assay. The class given is functional. Summed up: (§2)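 Broth microdilution per NCCLS in Mueller-Hinton broth, 8-point twofold dilutions, 384-well format. Exponential-phase cells at 5 × 10^5 cells/ml incubated with compound 18–24 h at 37 °C, then 20% Alamar blue added and fluorescence read. MIC90 taken as the lowest concentration preventing at least 90% bacterial growth.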
A general note: Resazurin is reduced to fluorescent resorufin, in cell work by metabolically active cells.

For the next experiment, the system named is Escherichia coli. As to the kind of experiment: Antimicrobial activity against Escherichia coli ATCC […] after 18 to 24 hrs by alamar blue assay. The conditions noted are these: Escherichia coli; read-out: MIC. The class given is functional. The method in brief: as §2
In another experiment the test system is Pseudomonas aeruginosa. In words: Antimicrobial activity against Pseudomonas aeruginosa ATCC 25619 after 18 to 24 hrs by alamar blue assay. The class given is functional. The conditions noted are these: Pseudomonas aeruginosa, ATCC 25619; read-out: MIC. Summed up: as §2
In a further experiment the test system is Acinetobacter baumannii. As to the kind of experiment: Antimicrobial activity against Acinetobacter baumannii ATCC 49139 after 18 to 24 hrs by alamar blue assay. The class given is functional. The conditions noted are these: Acinetobacter baumannii, ATCC 49139; read-out: MIC. The method in brief:
as §2

For experiment [2], the system named is Stenotrophomonas maltophilia. As to the kind of experiment: Antimicrobial activity against Stenotrophomonas maltophilia ATCC 13637 after 18 to 24 hrs by alamar blue assay. The class given is functional. The settings on record: Stenotrophomonas maltophilia, ATCC 13637; read-out: MIC. Summed up: as §2
For another experiment, the system named is Serratia marcescens. In words: Antimicrobial activity against Serratia marcescens ATCC 14756 after 18 to 24 hrs by alamar blue assay. The class given is functional. The settings on record: Serratia marcescens, ATCC 14756; read-out: MIC. The method in brief:
as §2

Experiment [3] relates to Mycolicibacterium smegmatis. In words: Antimicrobial activity against Mycobacterium smegmatis BCRC 11565 after 18 to 24 hrs by alamar blue assay. The class given is functional. The conditions noted are these: Mycolicibacterium smegmatis, BCRC 11565; read-out: MIC. The method in brief: as §2
Experiment [4] concerns Staphylococcus aureus. In words: Antimicrobial activity against methicillin-resistant Staphylococcus aureus isolate NTUH4722 after 18 to 24 hrs by alamar blue assay. The class given is functional. Summed up:
as §1

Experiment [5] relates to Staphylococcus aureus. As to the kind of experiment: Antimicrobial activity against methicillin-resistant Staphylococcus aureus ATCC 33592 after 18 to 24 hrs by alamar blue assay. The class given is functional. The conditions noted are these: Staphylococcus aureus, ATCC 33592; read-out: MIC. Summed up:
as §1

Experiment [6] concerns Staphylococcus aureus. In words: Antimicrobial activity against Staphylococcus aureus ATCC 29213 after 18 to 24 hrs by alamar blue assay.

Structures are written as SMILES. Converted amounts (≈) assume the structure as drawn.

As to `O=C(Nc1nnc(-c2ccc(Cl)cc2)o1)c1ccc(C(F)(F)F)cc1`, the MIC (commonly the lowest concentration found to suppress growth) in the experiment on Staphylococcus aureus [1] was 1.5 µg/mL (≈ 4.08 µM); against Bacillus subtilis, 0.5 µg/mL (≈ 1.36 µM); with Escherichia coli it was more than 256 µg/mL; with Pseudomonas aeruginosa, more than 256 µg/mL; in the experiment on Acinetobacter baumannii it was more than 256 µg/mL; in [2], more than 256 µg/mL. The minimum inhibitory concentration (MIC) in the experiment on Serratia marcescens was more than 256 µg/mL; in [3] it was 0.5 µg/mL (≈ 1.36 µM); against Staphylococcus aureus [4], 1.5 µg/mL (≈ 4.08 µM); with Staphylococcus aureus [5], 1.5 µg/mL (≈ 4.08 µM); against Staphylococcus aureus [6], 3 µg/mL (≈ 8.16 µM).

In the case of `O=C(Nc1nnc(-c2ccccc2Cl)o1)c1nc2ccccc2s1`, the MIC against Staphylococcus aureus [1] is 32 µg/mL (≈ 89.7 µM); against Bacillus subtilis it was 0.5 µg/mL (≈ 1.4 µM); with Escherichia coli, more than 256 µg/mL; in the experiment on Pseudomonas aeruginosa, more than 256 µg/mL; with Acinetobacter baumannii, more than 256 µg/mL; in experiment [2], more than 256 µg/mL. The MIC is more than 256 µg/mL with Serratia marcescens; 0.5 µg/mL (≈ 1.4 µM) in experiment [3]; 2 µg/mL (≈ 5.61 µM) in the experiment with Staphylococcus aureus [4]; 2 µg/mL (≈ 5.61 µM) in the experiment with Staphylococcus aureus [5]; 2 µg/mL (≈ 5.61 µM) with Staphylococcus aureus [6].

In the case of `O=C(Nc1ccc(Cl)cc1)c1cc(Br)cc(Br)c1O`, the MIC in the experiment on Staphylococcus aureus [1] is 1 µg/mL (≈ 2.47 µM); in the experiment with Bacillus subtilis, less than 0.03 µg/mL; in the experiment with Escherichia coli it was 8 µg/mL (≈ 19.7 µM); in the experiment on Pseudomonas aeruginosa, 16 µg/mL (≈ 39.5 µM); in the experiment with Acinetobacter baumannii, 16 µg/mL (≈ 39.5 µM); in experiment [2] it was 16 µg/mL (≈ 39.5 µM). In addition, the MIC was found to be 16 µg/mL (≈ 39.5 µM) in the experiment on Serratia marcescens; 0.5 µg/mL (≈ 1.23 µM) in experiment [3]; 1 µg/mL (≈ 2.47 µM) in the experiment on Staphylococcus aureus [4]; 4 µg/mL (≈ 9.87 µM) with Staphylococcus aureus [5]; 1 µg/mL (≈ 2.47 µM) against Staphylococcus aureus [6].

Turning to `Cc1c(CC(=O)N2CCC(C(=O)O)CC2)c(=O)oc2c(C)c3occ(-c4ccc(F)cc4)c3cc12`, the MIC against Staphylococcus aureus [1] is 2.5 µg/mL (≈ 5.24 µM); in the experiment with Bacillus subtilis, more than 64 µg/mL; in the experiment with Escherichia coli, more than 256 µg/mL; in the experiment with Pseudomonas aeruginosa, more than 256 µg/mL; in the experiment with Acinetobacter baumannii, more than 256 µg/mL; in experiment [2], more than 256 µg/mL. Further, the MIC in the experiment on Serratia marcescens is more than 256 µg/mL; in [3], 1 µg/mL (≈ 2.09 µM); with Staphylococcus aureus [4] it was 2.5 µg/mL (≈ 5.24 µM); with Staphylococcus aureus [5] it was 1.25 µg/mL (≈ 2.62 µM); against Staphylococcus aureus [6], 2.5 µg/mL (≈ 5.24 µM).

Take `CCc1ccccc1NS(=O)(=O)c1ccc2c(c1)NCC(C)C(=O)S2` (centres undefined): the MIC against Staphylococcus aureus [1] was more than 64 µg/mL; against Bacillus subtilis, less than 0.03 µg/mL; in the experiment on Escherichia coli, more than 256 µg/mL; in the experiment with Pseudomonas aeruginosa, more than 256 µg/mL; in the experiment with Acinetobacter baumannii, more than 256 µg/mL; in experiment [2], more than 256 µg/mL. In addition, the MIC is more than 256 µg/mL in the experiment with Serratia marcescens; more than 64 µg/mL in experiment [3]; 4 µg/mL (≈ 10.6 µM) in the experiment with Staphylococcus aureus [4]; 2 µg/mL (≈ 5.31 µM) in the experiment on Staphylococcus aureus [5]; 2 µg/mL (≈ 5.31 µM) in the experiment on Staphylococcus aureus [6].

Consider `Cc1c(CC(=O)N[C@@H](C(=O)O)C(C)C)c(=O)oc2c(C)c3occ(-c4ccc(Cl)cc4)c3cc12`, for which the MIC in the experiment on Staphylococcus aureus [1] was 2.5 µg/mL (≈ 5.19 µM); against Bacillus subtilis it was more than 64 µg/mL; in the experiment on Escherichia coli, more than 256 µg/mL; in the experiment on Pseudomonas aeruginosa, more than 256 µg/mL; in the experiment with Acinetobacter baumannii, more than 256 µg/mL; in experiment [2] it was more than 256 µg/mL. For the same molecule, the MIC was more than 256 µg/mL in the experiment on Serratia marcescens; 1 µg/mL (≈ 2.07 µM) in experiment [3]; 2.5 µg/mL (≈ 5.19 µM) against Staphylococcus aureus [4]; 1.25 µg/mL (≈ 2.59 µM) in the experiment on Staphylococcus aureus [5]; 1.25 µg/mL (≈ 2.59 µM) in the experiment on Staphylococcus aureus [6].

On to `O=C1c2cc([N+](=O)[O-])cc3cc([N+](=O)[O-])cc(c23)C(=O)N1c1cccc2ccccc12`, for which the MIC is 0.125 µg/mL (≈ 0.302 µM) in the experiment on Staphylococcus aureus [1]; 4 µg/mL (≈ 9.68 µM) with Bacillus subtilis; more than 256 µg/mL with Escherichia coli; more than 256 µg/mL in the experiment on Pseudomonas aeruginosa; more than 256 µg/mL in the experiment on Acinetobacter baumannii; more than 256 µg/mL in experiment [2]. The MIC in the experiment with Serratia marcescens is more than 256 µg/mL; in experiment [3] it was 4 µg/mL (≈ 9.68 µM); against Staphylococcus aureus [4] it was 0.125 µg/mL (≈ 0.302 µM); in the experiment with Staphylococcus aureus [5], 2.5 µg/mL (≈ 6.05 µM); against Staphylococcus aureus [6] it was 1.25 µg/mL (≈ 3.02 µM).

`COc1ccccc1N1C(=O)c2cc([N+](=O)[O-])cc3cc([N+](=O)[O-])cc(c23)C1=O`: the MIC was 0.3 µg/mL (≈ 0.763 µM) with Staphylococcus aureus [1]; 4 µg/mL (≈ 10.2 µM) in the experiment with Bacillus subtilis; more than 256 µg/mL with Escherichia coli; more than 256 µg/mL in the experiment with Pseudomonas aeruginosa; more than 256 µg/mL in the experiment with Acinetobacter baumannii; more than 256 µg/mL in experiment [2]. The minimal inhibitory concentration (MIC) was more than 256 µg/mL in the experiment on Serratia marcescens; 4 µg/mL (≈ 10.2 µM) in [3]; 2.5 µg/mL (≈ 6.36 µM) in the experiment on Staphylococcus aureus [4]; 2.5 µg/mL (≈ 6.36 µM) in the experiment with Staphylococcus aureus [5]; 1.25 µg/mL (≈ 3.18 µM) in the experiment on Staphylococcus aureus [6].

For the molecule `O=C(Nc1cccc(-c2nc3ncccc3o2)c1)c1ccc([N+](=O)[O-])o1`, the MIC was found to be 2 µg/mL (≈ 5.71 µM) with Staphylococcus aureus [1]; 0.06 µg/mL (≈ 0.171 µM) in the experiment on Bacillus subtilis; 256 µg/mL (≈ 731 µM) in the experiment on Escherichia coli; 128 µg/mL (≈ 365 µM) in the experiment with Pseudomonas aeruginosa; 12 µg/mL (≈ 34.3 µM) in the experiment with Acinetobacter baumannii; 32 µg/mL (≈ 91.4 µM) in [2]. Moreover, the MIC was 32 µg/mL (≈ 91.4 µM) in the experiment on Serratia marcescens; 0.5 µg/mL (≈ 1.43 µM) in experiment [3]; 2 µg/mL (≈ 5.71 µM) against Staphylococcus aureus [4]; 4 µg/mL (≈ 11.4 µM) in the experiment on Staphylococcus aureus [5]; 4 µg/mL (≈ 11.4 µM) in the experiment with Staphylococcus aureus [6].
